MIC, inhibition and Activity data for seven compounds are collected here from ChEMBL document CHEMBL4732114, “Design and structural optimization of novel 2H-benzo[h]chromene derivatives that target AcrB and reverse bacterial multidrug resistance” (Eur J Med Chem, 2021).

In brackets after ≈: the same amount, converted by molar mass. Activity calls are given as the source filed them. The rule behind the calls is not given here.

Data set [1] has as its target T1, Multidrug efflux pump subunit AcrB (Escherichia coli (strain K12)) (UniProt P31224).
T1 sequence (whole entry): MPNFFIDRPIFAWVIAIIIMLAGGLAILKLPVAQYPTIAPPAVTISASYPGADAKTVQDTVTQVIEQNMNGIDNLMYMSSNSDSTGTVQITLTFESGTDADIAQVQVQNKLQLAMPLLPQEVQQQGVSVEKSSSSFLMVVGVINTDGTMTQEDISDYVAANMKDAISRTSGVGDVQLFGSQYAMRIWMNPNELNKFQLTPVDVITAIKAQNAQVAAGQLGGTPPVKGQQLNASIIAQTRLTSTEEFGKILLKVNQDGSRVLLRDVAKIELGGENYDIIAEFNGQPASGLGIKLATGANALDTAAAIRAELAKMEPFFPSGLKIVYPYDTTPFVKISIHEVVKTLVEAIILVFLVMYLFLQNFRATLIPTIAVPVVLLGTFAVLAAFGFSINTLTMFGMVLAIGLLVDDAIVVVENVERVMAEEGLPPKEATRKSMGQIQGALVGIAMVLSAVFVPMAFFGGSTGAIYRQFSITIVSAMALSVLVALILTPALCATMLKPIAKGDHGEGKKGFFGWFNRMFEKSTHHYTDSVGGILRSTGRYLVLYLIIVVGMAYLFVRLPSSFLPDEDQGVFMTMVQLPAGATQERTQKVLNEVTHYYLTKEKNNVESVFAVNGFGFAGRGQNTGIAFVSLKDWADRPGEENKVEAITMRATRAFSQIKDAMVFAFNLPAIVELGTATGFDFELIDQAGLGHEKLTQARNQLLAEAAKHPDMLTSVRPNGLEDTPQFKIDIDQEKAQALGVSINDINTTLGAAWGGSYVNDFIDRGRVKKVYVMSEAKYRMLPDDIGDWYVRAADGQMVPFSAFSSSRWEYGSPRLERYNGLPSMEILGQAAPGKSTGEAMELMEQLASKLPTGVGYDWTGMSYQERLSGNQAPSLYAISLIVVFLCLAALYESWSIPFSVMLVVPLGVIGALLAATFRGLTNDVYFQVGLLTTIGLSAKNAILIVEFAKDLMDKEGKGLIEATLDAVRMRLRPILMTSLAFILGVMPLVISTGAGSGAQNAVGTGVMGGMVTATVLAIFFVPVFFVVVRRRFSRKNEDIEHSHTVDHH
The experiment in a line: Inhibition of AcrB in multidrug-resistant Escherichia coli BW25113 assessed as potentiation of erythromycin-induced antibacterial activity by measuring erythromycin MIC at 8 ug/ml by checkerboard titration method (reference value: 64 ug/ml). The conditions noted are these: dose 8.0 µg/ml.

Data set [2] in a line: Toxicity in multidrug-resistant Escherichia coli BW25113 assessed as growth inhibition by two-fold broth dilution method.
The nature of data set [3]: Toxicity in multidrug-resistant Escherichia coli BW25113 harboring AcrB deletion mutant assessed as growth inhibition by two-fold broth dilution method. On the technique in general: In broth dilution the organism is exposed to a series of concentrations in liquid medium.
In data set [4] the target is T1, Multidrug efflux pump subunit AcrB (Escherichia coli (strain K12)). The data set can be described thus: Inhibition of AcrB in multidrug-resistant Escherichia coli BW25113 assessed as potentiation of chloramphenicol-induced antibacterial activity by measuring chloramphenicol MIC at 8 ug/ml by checkerboard titration method (reference value: 8 ug/ml). Conditions: dose 8.0 µg/ml.

For data set [5] the target is unchanged. The experiment in a line: Inhibition of AcrB in multidrug-resistant Escherichia coli BW25113 assessed as potentiation of chloramphenicol-induced antibacterial activity by measuring chloramphenicol MIC at 16 ug/ml by checkerboard titration method (reference value: 8 ug/ml). Conditions: dose 16.0 µg/ml.
For data set [6] the target is unchanged. The data set can be described thus: Inhibition of AcrB in multidrug-resistant Escherichia coli BW25113 assessed as potentiation of chloramphenicol-induced antibacterial activity by measuring chloramphenicol MIC at 32 ug/ml by checkerboard titration method (reference value: 8 ug/ml). Conditions: dose 32.0 µg/ml.
For data set [7] the target is unchanged. The data set can be described thus: Inhibition of AcrB in multidrug-resistant Escherichia coli BW25113 assessed as potentiation of erythromycin-induced antibacterial activity by measuring erythromycin MIC at 16 ug/ml by checkerboard titration method (reference value: 64 ug/ml). Conditions: dose 16.0 µg/ml.
The target is the same in data set [8]. The experiment in a line: Inhibition of AcrB in multidrug-resistant Escherichia coli BW25113 assessed as potentiation of erythromycin-induced antibacterial activity by measuring erythromycin MIC at 32 ug/ml by checkerboard titration method (reference value: 64 ug/ml). The conditions noted are these: dose 32.0 µg/ml.
For data set [9] the target is unchanged. The data set can be described thus: Inhibition of AcrB in multidrug-resistant Escherichia coli BW25113 assessed as potentiation of tetraphenylphosphonium-induced antibacterial activity by measuring tetraphenylphosphonium MIC at 8 ug/ml by checkerboard titration method (reference value: 1024 ug/ml). The conditions noted are these: dose 8.0 µg/ml.
Data set [10] shares this target. The experiment in a line: Inhibition of AcrB in multidrug-resistant Escherichia coli BW25113 assessed as potentiation of tetraphenylphosphonium-induced antibacterial activity by measuring tetraphenylphosphonium MIC at 16 ug/ml by checkerboard titration method (reference value: 1024 ug/ml). Conditions: dose 16.0 µg/ml.
For data set [11] the target is unchanged. The experiment in a line: Inhibition of AcrB in multidrug-resistant Escherichia coli BW25113 assessed as potentiation of tetraphenylphosphonium-induced antibacterial activity by measuring tetraphenylphosphonium MIC at 32 ug/ml by checkerboard titration method (reference value: 1024 ug/ml). The conditions noted are these: dose 32.0 µg/ml.
Data set [12] has the same target. The experiment in a line: Inhibition of AcrB in multidrug-resistant Escherichia coli BW25113 assessed as potentiation of levofloxacin-induced antibacterial activity by measuring levofloxacin MIC at 8 ug/ml by checkerboard titration method (reference value: 0.06 ug/ml). The conditions noted are these: dose 8.0 µg/ml.
Data set [13] has the same target. The experiment in a line: Inhibition of AcrB in multidrug-resistant Escherichia coli BW25113 assessed as potentiation of levofloxacin-induced antibacterial activity by measuring levofloxacin MIC at 16 ug/ml by checkerboard titration method (reference value: 0.06 ug/ml). Conditions: dose 16.0 µg/ml.
Data set [14] has the same target. The data set can be described thus: Inhibition of AcrB in multidrug-resistant Escherichia coli BW25113 assessed as potentiation of levofloxacin-induced antibacterial activity by measuring levofloxacin MIC at 32 ug/ml by checkerboard titration method (reference value: 0.06 ug/ml). The conditions noted are these: dose 32.0 µg/ml.
The target is the same in data set [15]. The experiment in a line: Inhibition of AcrB in Escherichia coli BW25113 assessed as reduction in glucose-induced nile red efflux at 50 uM preincubated for 15 mins followed by nile red addition and incubated for 3 hrs in shaker in presence of CCCP by fluorimetric analysis. Conditions: time 3.25 hrs. An outline of the steps: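 Wild-type and AcrB-deleted cells were preloaded with Nile Red, with or without compound. Fluorescence was recorded, and efflux was triggered at 100 s with 0.2% glucose. Traces were compared with the deletion-strain level. Triplicate experiments used different cell batches.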

Data set [16] has as its system Cell membrane. The data set can be described thus: Induction of outer membrane permeabilization in wild type Escherichia coli BW25113 assessed as increase in nitrocefin hydrolysis at 128 ug/ml in presence of CCCP by spectroscopic analysis. The conditions noted are these: dose 128 µg/ml. The essentials:
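Intact E. coli were treated with 10 μM CCCP to block nitrocefin efflux, then given compound, nothing, or polymyxin B as permeabilizer control. Nitrocefin was added, and hydrolysis by periplasmic β-lactamase was followed as the rise in absorbance at 490 nm. Duplicate experiments were run on different days.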

The test system of data set [17] is Cell membrane. The experiment in a line: Induction of inner membrane permeabilization in wild type Escherichia coli BW25113 assessed as perturbation of proton motive force at 32 ug/ml measured after 10 mins in presence of CCCP and glucose by Di0C2(3) probe based fluorescence assay. Conditions: escherichia coli bw25113, 10 min, dose 32 µg/ml. The essentials: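 Cell suspensions were left untreated or exposed to 8-128 µg/mL compound for 10 min. DiOC₂(3) was then added and fluorescence followed to a plateau. Cells were re-energized with 0.5% glucose, and the rise in fluorescence was read as membrane-potential build-up. CCCP was added last to dissipate the potential.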

For data set [18], the target named is T1, Multidrug efflux pump subunit AcrB (Escherichia coli (strain K12)). The conditions noted are these: Escherichia coli BW25113; dose 8.0 µg/ml.
Data set [19] has the same target. The conditions noted are these: Escherichia coli BW25113; dose 16.0 µg/ml.
For data set [20] the target is unchanged. The conditions noted are these: Escherichia coli BW25113; dose 32.0 µg/ml.
Data set [21] shares this target. The conditions noted are these: Escherichia coli BW25113; dose 64.0 µg/ml.
Data set [22] shares this target. Conditions: Escherichia coli BW25113; dose 128.0 µg/ml.
The subject of another data set is Escherichia coli. The data set can be described thus: Antibacterial activity against multidrug-resistant Escherichia coli BW25113 harboring AcrB deletion mutant by two-fold broth dilution method. Type of data set: functional. An outline of the steps:
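Two-fold broth dilution MIC against an isogenic BW25113 strain with AcrB deleted, run alongside the AcrB-expressing parent. The test was done to define sub-inhibitory levels for later checkerboard work.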

In the case of `CC1(C)CCc2c(-c3nnco3)cc3c(OCc4ccc(F)cc4)cccc3c2O1`, the MIC in data set [1] worked out at 64 µg/mL; in data set [2], 64 µg/mL (≈ 158 µM); in data set [3] it was 64 µg/mL (≈ 158 µM); in data set [4] it was 8 µg/mL; in data set [5], 8 µg/mL; in data set [6], 8 µg/mL. Moreover, the MIC was determined as 64 µg/mL in [7]; 32 µg/mL in data set [8]; 1020 µg/mL in data set [9]; 512 µg/mL in [10]; 512 µg/mL in [11]; 0.06 µg/mL in data set [12]. Moreover, the MIC in data set [13] came to 0.06 µg/mL; in data set [14] it was 0.06 µg/mL; in data set [18], 16 µg/mL (≈ 39.6 µM); in data set [19] it was 16 µg/mL (≈ 39.6 µM); in [20], 16 µg/mL (≈ 39.6 µM); in data set [21], 16 µg/mL (≈ 39.6 µM). The same compound returned an MIC in data set [22] of 16 µg/mL (≈ 39.6 µM). The inhibition result in data set [15] was “Active”. The Activity result in the data set with Cell membrane [16] and with Cell membrane [17] was “Not Active” throughout.
Take `c1ccc([P+](c2ccccc2)(c2ccccc2)c2ccccc2)cc1` [TETRAPHENYLPHOSPHONIUM]: the MIC in the data set with Escherichia coli is 32 µg/mL.
As for `O=C(N[C@H](CO)[C@H](O)c1ccc([N+](=O)[O-])cc1)C(Cl)Cl` [CHLORAMPHENICOL], in the data set on Escherichia coli, the MIC was 2 µg/mL (≈ 6.19 µM).
In turn, `C[C@H]1COc2c(N3CCN(C)CC3)c(F)cc3c(=O)c(C(=O)O)cn1c23.C[C@H]1COc2c(N3CCN(C)CC3)c(F)cc3c(=O)c(C(=O)O)cn1c23.O` [LEVOFLOXACIN] returned an MIC with Escherichia coli of 0.04 µg/mL.
For `CC[C@H]1OC(=O)[C@H](C)[C@@H](O[C@H]2C[C@@](C)(OC)[C@@H](O)[C@H](C)O2)[C@H](C)[C@@H](O[C@@H]2O[C@H](C)C[C@H](N(C)C)[C@H]2O)[C@](C)(O)C[C@@H](C)C(=O)[C@H](C)[C@@H](O)[C@]1(C)O` [ERYTHROMYCIN], the MIC with Escherichia coli amounted to 4 µg/mL (≈ 5.45 µM).
The compound `CO[C@H]1/C=C/O[C@@]2(C)Oc3c(C)c(O)c4c(O)c(c(/C=N/N5CCN(C)CC5)c(O)c4c3C2=O)NC(=O)/C(C)=C\C=C\[C@H](C)[C@H](O)[C@@H](C)[C@@H](O)[C@@H](C)[C@H](OC(C)=O)[C@@H]1C` [RIFAMPIN] yielded an MIC against Escherichia coli of 16 µg/mL (≈ 19.4 µM).
For the compound `CC1CN(C(=O)c2cc3c(OCc4ccc([N+](=O)[O-])cc4)cccc3c3c2CCC(C)(C)O3)CC(C)O1` (centres undefined), the results for the MIC in data set [2] and in data set [3] were more than 512 µg/mL and more than 128 µg/mL, respectively.
